# Measurements as given in ChEMBL document CHEMBL3286367, “Synthesis of new class of spirocarbocycle derivatives by multicomponent domino reaction and their evaluation for antimicrobial, anticancer activity and molecular docking studies” (2014).
# Calls of active or inactive are those of the source. The rule behind the calls is not given here.
# Legend:
# Klebsiella pneumoniae [1] = assay: Antimicrobial activity against Klebsiella pneumonia MTCC 109 assessed as absence of visible growth after 48 to 72 hrs; format: functional
# Staphylococcus aureus [2] = assay: Antimicrobial activity against methicillin-resistant Staphylococcus aureus assessed as zone of inhibition at 1 mg/disc after 24 hrs incubation by disc diffusion assay; format: functional
# How it was run: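 Inoculum grown in Mueller Hinton broth 24 h at 37°C, swabbed onto Mueller Hinton agar and dried 10 min. Discs loaded at 1 mg/disc, then 30 min at room temperature for diffusion. Plates incubated 24 h at 37°C. Solvent negative control; streptomycin positive control. Zone of inhibition read in mm; experiment done twice.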
# Micrococcus luteus [3] = assay: Antimicrobial activity against Micrococcus luteus MTCC 106 assessed as absence of visible growth after 48 to 72 hrs; format: functional
# Shigella flexneri [4] = assay: Antimicrobial activity against Shigella flexneri MTCC 1457 assessed as absence of visible growth after 24 hrs
# Micrococcus luteus [5] = assay: Antimicrobial activity against Micrococcus luteus MTCC 106 assessed as zone of inhibition at 1 mg/disc after 24 hrs incubation by disc diffusion assay; format: functional
# How it was run: (§1)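 Inocula grown in Mueller Hinton broth for 24 h at 37 °C and swabbed onto Mueller Hinton agar. Discs carried 1 mg compound each and stood 30 min at room temperature before 24 h incubation at 37 °C. Solvent as negative control. Inhibition zones recorded in mm; experiment done twice.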
# [6] = tested on: Staphylococcus epidermidis; assay: Antimicrobial activity against Staphylococcus epidermidis MTCC 3615 assessed as zone of inhibition at 1 mg/disc after 24 hrs incubation by disc diffusion assay; format: functional; how it was run: as §1
# Salmonella typhimurium [7] = assay: Antimicrobial activity against Salmonella typhimurium MTCC 1251 assessed as absence of visible growth after 48 to 72 hrs; format: functional, Salmonella enterica subsp. enterica serovar Typhimurium; conditions: Salmonella enterica
# Staphylococcus aureus [8] = assay: Antimicrobial activity against Staphylococcus aureus MTCC 96 assessed as absence of visible growth after 48 to 72 hrs; format: functional
# Proteus vulgaris [9] = assay: Antimicrobial activity against Proteus vulgaris MTCC 1771 assessed as absence of visible growth after 48 to 72 hrs; format: functional
# Klebsiella aerogenes [10] = assay: Antimicrobial activity against Enterobacter aerogenes MTCC 111 assessed as zone of inhibition at 1 mg/disc after 24 hrs incubation by disc diffusion assay; format: functional; how it was run: as §1
# Staphylococcus aureus [11] = assay: Antimicrobial activity against methicillin-resistant Staphylococcus aureus assessed as absence of visible growth after 48 to 72 hrs; format: functional
# How it was run: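 Broth two-fold serial dilution in 96-well plates, 1000 to 7.81 µg/mL, compound dissolved in DMSO (2%). Inoculum grown in Mueller Hinton broth 24 h at 37°C. Streptomycin positive control. 5 µl of tested broth plated on MHA; MIC is the lowest concentration inhibiting visible growth on agar.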
# Klebsiella aerogenes [12] = assay: Antimicrobial activity against Enterobacter aerogenes MTCC 111 assessed as absence of visible growth after 48 to 72 hrs; format: functional
# Staphylococcus aureus [13] = assay: Antimicrobial activity against Staphylococcus aureus MTCC 96 assessed as zone of inhibition at 1 mg/disc after 24 hrs incubation by disc diffusion assay; format: functional; how it was run: as §1
# Klebsiella pneumoniae [14] = assay: Antimicrobial activity against Klebsiella pneumonia MTCC 109 assessed as zone of inhibition at 1 mg/disc after 24 hrs incubation by disc diffusion assay; format: functional; how it was run: as §1
# [15] = tested on: Staphylococcus epidermidis; assay: Antimicrobial activity against Staphylococcus epidermidis MTCC 3615 assessed as absence of visible growth after 48 to 72 hrs; format: functional
# Salmonella typhimurium [16] = assay: Antimicrobial activity against Salmonella typhimurium MTCC 1251 assessed as zone of inhibition at 1 mg/disc after 24 hrs incubation by disc diffusion assay; format: functional, Salmonella enterica subsp. enterica serovar Typhimurium; how it was run: as §1
# Shigella flexneri [17] = assay: Antimicrobial activity against Shigella flexneri MTCC 1457 assessed as zone of inhibition at 1 mg/disc after 24 hrs incubation by disc diffusion assay; format: functional; how it was run: as §1
# Proteus vulgaris [18] = assay: Antimicrobial activity against Proteus vulgaris MTCC 1771 assessed as zone of inhibition at 1 mg/disc after 24 hrs incubation by disc diffusion assay; format: functional; how it was run: as §1
# Malassezia pachydermatis = assay: Antifungal activity against Malassezia pachydermatis assessed as zone of inhibition at 1 mg/disc after 48 hrs incubation by disc diffusion assay; format: functional
# How it was run: (§2)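 Disc diffusion on Mueller Hinton agar with swabbed cultures, 1 mg compound per disc. Discs stood 30 min at room temperature for diffusion, then plates incubated 48 h at 28 °C. Solvent as negative control. Yeast pre-grown in Sabouraud dextrose broth at 28 °C for 48-72 h; filamentous fungal spores came from SDA slants grown 10 days at 28 °C. Zone diameters in mm; run twice.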
# Shigella flexneri [19] = assay: Antimicrobial activity against Shigella flexneri MTCC 1457 assessed as absence of visible growth after 48 to 72 hrs; format: functional
# Candida albicans = assay: Antifungal activity against Candida albicans MTCC 227 assessed as zone of inhibition at 1 mg/disc after 48 hrs incubation by disc diffusion assay; format: functional; how it was run: as §2
# [20] = tested on: Staphylococcus epidermidis; assay: Antimicrobial activity against Staphylococcus epidermidis MTCC 3615 assessed as absence of visible growth after 24 hrs
# Klebsiella pneumoniae [21] = assay: Antimicrobial activity against Klebsiella pneumonia MTCC 109 assessed as absence of visible growth after 24 hrs
SMILES,inhibition zone (IZ) (Staphylococcus aureus [2]) [mm],MIC (Micrococcus luteus [3]) [µg/mL],MIC (Shigella flexneri [4]) [µg/mL],inhibition zone (IZ) (Micrococcus luteus [5]) [mm],inhibition zone (IZ) [6] [mm],MIC (Salmonella typhimurium [7]) [µg/mL],MIC (Staphylococcus aureus [8]) [µg/mL],MIC (Proteus vulgaris [9]) [µg/mL],inhibition zone (IZ) (Klebsiella aerogenes [10]) [mm],MIC (Staphylococcus aureus [11]) [µg/mL],MIC (Klebsiella aerogenes [12]) [µg/mL],inhibition zone (IZ) (Staphylococcus aureus [13]) [mm],inhibition zone (IZ) (Klebsiella pneumoniae [14]) [mm],inhibition zone (IZ) (Salmonella typhimurium [16]) [mm],inhibition zone (IZ) (Shigella flexneri [17]) [mm],inhibition zone (IZ) (Proteus vulgaris [18]) [mm],inhibition zone (IZ) (Malassezia pachydermatis) [mm],inhibition zone (IZ) (Candida albicans) [mm],MIC [20] [µg/mL],MIC (Klebsiella pneumoniae [21]) [µg/mL],also measured
CN[C@@H]1[C@H](O[C@H]2[C@H](O[C@H]3[C@H](O)[C@@H](O)[C@H](N=C(N)N)[C@@H](O)[C@@H]3N=C(N)N)O[C@@H](C)[C@]2(O)C=O)O[C@@H](CO)[C@H](O)[C@H]1O [STREPTOMYCIN],30,6.25,6.25,26,26,30,6.25,6.25,22,6.25,25,14,20,18,30,30,,,,,MIC (Klebsiella pneumoniae [1]): 6.25 µg/mL; MIC [15]: 6.25 µg/mL
Cc1ccc([C@H]2[C@@H]3CCCC=C3C(C#N)=C(N)C23C(=O)c2ccccc2C3=O)cc1 (relative stereo),11,1000,,9,10,250,250,500,13,250,250,10,15,14,8,10,11,10,500,,MIC (Klebsiella pneumoniae [1]): 250 µg/mL; MIC (Shigella flexneri [19]): 1000 µg/mL
COc1ccc([C@H]2[C@@H]3CCCC=C3C(C#N)=C(N)C23C(=O)CCCC3=O)cc1 (relative stereo),15,250,125,21,13,250,250,125,14,250,250,14,16,11,19,17,9,10,,,MIC (Klebsiella pneumoniae [1]): 125 µg/mL; MIC [15]: 250 µg/mL
N#CC1=C(N)C2(C(=O)c3ccccc3C2=O)[C@@H](c2cccs2)[C@@H]2CCCC=C12 (relative stereo),18,250,62.5,10,12,125,250,62.5,15,125,250,10,14,16,24,22,11,10,250,250,
Cc1ccc([C@H]2[C@@H]3CCC=C3C(C#N)=C(N)C23C(=O)c2ccccc2C3=O)cc1 (relative stereo),12,250,,12,14,500,125,125,15,250,250,17,15,10,13,16,13,10,250,,MIC (Klebsiella pneumoniae [1]): 250 µg/mL; MIC (Shigella flexneri [19]): 250 µg/mL
N#CC1=C(N)C2(C(=O)c3ccccc3C2=O)[C@@H](c2cccc3ccccc23)[C@@H]2CCCC=C12 (relative stereo),21,62.5,62.5,22,15,125,250,125,17,62.5,125,12,17,18,21,19,9,10,125,125,
N#CC1=C(N)[C@]2(C(=O)Nc3ccccc32)[C@@H](c2ccc(Br)cc2)[C@@H]2CCCC=C12,12,1000,1000,8,10,250,250,1000,15,250,250,12,10,11,8,9,10,10,,500,MIC [15]: 500 µg/mL
Cc1ccc([C@H]2[C@@H]3CCCC=C3C(C#N)=C(N)[C@]23C(=O)Nc2ccccc23)cc1,9,1000,1000,8,12,1000,250,250,13,1000,250,11,10,9,9,12,10,8,250,500,
N#CC1=C(N)C2(C(=O)c3ccccc3C2=O)[C@@H](c2ccccc2F)[C@@H]2CCC=C12 (relative stereo),16,250,250,12,17,250,250,250,15,125,250,14,15,12,10,14,,,125,250,inhibition (Malassezia pachydermatis): inactive; inhibition (Candida albicans): inactive
